Source: PubChem BioAssay (several laboratories)
A selection: hits, their analogues and other compounds. The true share with any hit is near 2.9%.
KLK7 zymogen act – activators of human kallikrein-7 zymogen; 0.9% of 370,000 active; purified proKLK7, EDANS-DABCYL substrate fluorescence; 100% is mature enzyme control, 0% vehicle; activation, % at 7 µM; AID 652039;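 active = activation above the mean of all tested compounds plus 3 SD, computed per campaign excluding outliers beyond control limits, cut at about 13% in these data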
Runt-SMMHC FRET – inhibitors of human RUNX1 Runt domain binding to CBFb-SMMHC; inhibition, % at 20 µM; 0.74% of 220,000 active; Q01196+Q13951; AID 1434; Cerulean-Runt/Venus-CBFb-SMMHC FRET ratio 530/480, 1 h;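 active = mean inhibition across duplicate retests at 20 µM reaching about 50%, limit read from the data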;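 note: 0% = DMSO wells and 100% = wells with excess untagged CBFb-SMMHC; inhibitors lower the FRET ratio by blocking Runt binding to CBFb-SMMHC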
RanGTP-Impb inh – inhibitors of RanGTP-importin-beta interaction, primary screen, biochemical, FRET, CFP-Ran, YFP-importin-beta, homogeneous; cell-free CFP-Ran/YFP-importin-beta FRET ratio; inhibition, % (concentration not given with the values); 1.1% of 300,000 active; AID 2216;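 active = more than half of the replicate wells show a fall in the fluorescence ratio signal beyond about 16%, limit read from the data, passing the limit was not always enough; inconclusive = exactly half of the replicate wells pass the set limit; inactive = fewer than half of replicates pass the limit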;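 note: 0% = DMSO wells and 100% = Ran loaded with GDP instead of GTP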
Runt-CBFb FRET – inhibitors of human RUNX1 Runt domain binding to CBFb. Q01196+Q13951. Cerulean-Runt/Venus-CBFb FRET ratio 530/480, 1 h. inhibition, % at 20 µM. 0.46% of 220,000 active. AID 1496;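 active = inhibition over about 50% at 20 µM in the single-dose screen, limit read from the data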;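 note: 0% = DMSO wells and 100% = excess unlabeled CBFb competitor control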
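test system = Cerulean-tagged RUNX1 Runt domain (FRET donor) fusion protein | reagent = Venus-CBFb binding partner, 100 nM | incubation = protein complex preformed 1 h, compound exposure 1 h, room temperature, dark | detection = FRET fluorescence | read-out basis = loss of energy transfer signal | controls = 5 µM unlabeled CBFb as full-inhibition high control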
AI-2 QS modul – Vibrio harveyi AI-2 quorum sensing modulation | 0.4% of 300,000 active | Vibrio harveyi JMH597 AI-2 luminescence/OD600 ratio, 9 h; active compounds read low; strain lacks LuxN and CqsS sensors; 0 = neutral-control median | activity change, % at 7.5 µM; in the data active = activity change below about -75%, passing the limit was not always enough; inconclusive = no clear call, values can overlap the other calls;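 note: luminescence divided by OD600 gain over 9 h not by final OD600 alone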
Wee1 degr inh – human Wee1 degradation inhibition, primary screen. P30291. HeLa Luc-Wee1K328M stability, luciferase luminescence; 100% = proteasome inhibitor MG132 effect. reporter increase, % at 5 µM. 1.2% of 220,000 active;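 active = activation above the mean of all tested compounds plus 3 SD, set per screening run, cut at about 8.8% in these data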;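 note: cells exposed to compound for 20 h before luminescence read; 0% = DMSO alone and 100% = MG132 at 30 µM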
Target sequence (P30291 whole entry K328M): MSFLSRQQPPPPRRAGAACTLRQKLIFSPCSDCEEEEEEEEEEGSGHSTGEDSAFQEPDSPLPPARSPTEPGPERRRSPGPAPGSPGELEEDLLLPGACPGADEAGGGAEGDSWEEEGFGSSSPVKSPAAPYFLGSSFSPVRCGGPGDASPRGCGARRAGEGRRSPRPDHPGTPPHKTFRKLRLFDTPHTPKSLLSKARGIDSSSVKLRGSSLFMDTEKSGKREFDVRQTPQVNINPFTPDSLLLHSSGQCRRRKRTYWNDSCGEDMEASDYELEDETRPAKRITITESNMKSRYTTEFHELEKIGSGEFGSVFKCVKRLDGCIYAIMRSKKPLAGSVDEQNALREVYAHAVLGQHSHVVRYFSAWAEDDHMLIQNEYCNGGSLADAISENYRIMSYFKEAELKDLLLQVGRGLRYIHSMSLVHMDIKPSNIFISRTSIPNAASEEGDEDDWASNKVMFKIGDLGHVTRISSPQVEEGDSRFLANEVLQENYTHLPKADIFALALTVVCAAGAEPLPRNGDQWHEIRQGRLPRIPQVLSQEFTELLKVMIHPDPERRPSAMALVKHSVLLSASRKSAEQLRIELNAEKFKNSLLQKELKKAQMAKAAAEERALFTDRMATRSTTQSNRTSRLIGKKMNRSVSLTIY
Numbers without * were called inactive; ? = inconclusive; . = no result shown; ! = not confirmed by another sample.

SMILES	KLK7 zymogen act	Runt-SMMHC FRET	RanGTP-Impb inh	Runt-CBFb FRET	AI-2 QS modul	Wee1 degr inh
CC(C)NS(=O)(=O)c1ccc(OCC(=O)N2CCCC2)cc1	0.2	2.2	4.1	1.8	18.4	-1.3
COc1ccccc1CC(=O)NCc1nn(-c2ccccc2)nc1C	0.2	2.0	4.0	1.6	10.4	-0.2
O=C(CSc1ncccn1)NC1CCS(=O)(=O)C1 (configuration not stated)	0.7	.	1.9	.	5.7	.
CCc1cc(C(=O)N=Nc2c(O)[nH]c3c(Br)cc(Br)cc23)c2ccccc2n1	0.7	2.9	-1.0	-1.4	-3.1	-1.8
O=C1OCC2=C1C(c1ccc(F)cc1)CC(=O)N2c1ccccc1 (configuration not stated)	.	4.5	-3.4	-0.7	31.4	8.9*
COc1ccc(CC(=O)O)cc1O	0.1	2.0	-4.5	3.3	-1.1	6.0
Cc1cccc(OCC(=O)N2CCC3(CC2)CC(=O)c2ccccc2O3)c1	-0.3	.	0.1	.	17.2	.
COC(=O)c1cc2c(c3c4cc(F)ccc4n(S(=O)(=O)c4ccccc4)c13)C(=O)N(Cc1ccccc1)C2	0.4	.	.	.	.	.
O=C(COc1ccccc1)Nc1cccc(-c2cn3cccnc3n2)c1	-5.1	.	3.2	.	24.1	.
CCOC(=O)c1cc2c(=O)n3cccc(C)c3nc2n(Cc2ccco2)c1=NC(=O)c1cccnc1	2.9	62.6*	.	102.2*	.	0.1
Cc1cccn2c(=O)c3cc(C(=O)NCc4ccco4)c(=N)n(C4CCCCC4)c3nc12	.	.	129.7*	.	7.7	.
O=C1CC(NS(=O)(=O)c2ccc([N+](=O)[O-])cc2)CN1c1cccc(F)c1 (configuration not stated)	0.4	.	2.7	.	4.6	.
O=C(N/N=C/c1c(O)n(-c2ccccc2Cl)c(=O)c2ccccc12)c1cccnc1	-3.2	86.0*	2.5	19.9	58.5	-0.2
COc1ccc(-c2cn(-c3ccccc3)c3[n+]2CCS3)cc1	-0.6	0.3	3.8	-0.6	12.6	10.6*!
Cc1cc2oc(=O)cc(Cn3nnc(-c4ccc(Cl)cc4)n3)c2cc1C(C)C	.	2.6	-3.5	-0.2	19.7	-2.8
COC(=O)c1ccc(OCCOc2ccccc2)cc1	-0.2	-1.5	3.1	0.0	-75.7*	-2.4
O=S(=O)(Nc1ccc(-c2nc3cccnc3s2)cc1)c1cccs1	-2.8	144.8*	9.5	90.9*	38.1	-1.3
Cc1ccc(OCc2nc(-c3ccccn3)n[nH]2)cc1	0.1	-2.5	-3.9	2.6	-50.5	9.1*
Clc1ccc(CO/N=C2\CCCc3nonc32)cc1	0.0	-1.2	-2.8	-2.5	29.7	2.3
O=C1NC(c2cccs2)Nc2sc3c(c21)CCCC3 (configuration not stated)	-6.3	-2.5	-0.2	19.7	12.7	8.9*
C[C@]12C=CC(=O)C=C1CC[C@@H]1C2=CC[C@]2(C)[C@@H](C(=O)CN3CCN(c4cc(N5CCCC5)nc(N5CCCC5)n4)CC3)CC[C@@H]12	-0.5	.	65.3*	.	70.2	.
O=C1COc2ccc(C(=O)COC(=O)Cc3ccc(F)cc3)cc2N1	7.4	.	2.8	.	-81.8*	.
Clc1ccccc1-c1nnc(-c2cccs2)o1	-0.6	-2.9	5.1	1.6	-4.6	10.2*
Cc1ccc(NC(=O)Cc2cc(C(=O)O)c3ccccc3n2)c(C)c1	-0.2	2.1	2.8	-2.5	8.6	0.1
CC(C)=CC(=O)NCC1CCN(C(=O)C(=O)c2cc3ccccc3o2)CC1	0.5	.	.	.	.	.
CCC1(c2ccc(F)cc2)NC(=O)N(CC(=O)NCc2ccc(C)cc2)C1=O (configuration not stated)	-0.6	.	0.1	.	-77.7*	.
Cc1ccc(CC(=O)Nc2ccc(S(=O)(=O)Nc3ncccn3)cc2)cc1	-0.3	.	-0.6	.	-91.5*	.
O=C(O)CCC(=O)N1CCCC1	-0.7	-1.4	2.5	-0.5	8.7	9.9*
CCn1cc(-c2cc(C(=O)O)c3ccccc3n2)cn1	3.6	0.7	?	-0.6	1.3	1.5
COc1ccc(S[C@]2(C(=O)N(C)C)CC(=O)N(C(=O)c3ccccc3)[C@@H]2c2ccc(OC)cc2)cc1	0.5	.	.	.	.	.
